Measurements: the RNAGym collection of RNA variant scans (doi:10.1126/science.aae0568)
Fewer inactive variants are shown than the library holds.

B1: tRNA (parent)
chain: GUUCCGUUGGCGUAAUGGUAACGCGUCUCCCUCCUAAGGAGAAGACUGCGGGUUCGAGUCCCGUACGGAACG

Variants of: B1
Assay: yeast fitness relative to wild type (ratio to wild type); higher = fitter; tRNA-Arg(CCU), competitive growth, 37 C, YPD
Summary of the method: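 Variants of the tRNA-Arg(CCU) gene were chemically synthesised with a 3% per-site mutation rate across 69 sites and placed at the native genomic locus in Saccharomyces cerevisiae. Six parallel replicates of the pooled strains were competed in YPD at 37°C for 24 hours, and gene amplicons from the start and end populations were read by 100-nucleotide paired-end sequencing. Darwinian fitness relative to wild type was derived from changes in genotype frequencies. Genotypes required ≥ 100 starting reads, and estimates < 0.5 were set to 0.5.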
For C4U C61U A70G, the yeast fitness was 0.777.
With C4U C5G U28C G67C the yeast fitness was 0.909.
In the case of C4U C11G A45U, the yeast fitness is reported as 0.545.
In the case of C4U C24G C34A A45C G56A C61A A65C A69C A70G, the yeast fitness is reported as 0.597.
In the case of C4U C30A G68A, the yeast fitness is reported as 0.786.
C4U C34A C46U U47A gave a yeast fitness of at most 0.5.
With C4U C11A G39A G51A G67C the yeast fitness was at most 0.5.
C4U C31U A43U G48A U53A showed a yeast fitness of at most 0.5.
Variant C4U C22U C62U has a yeast fitness of 0.62.
Variant C4U C11U C22G A45U has a yeast fitness of at most 0.5.
With C4U C29U G63A the yeast fitness was 0.517.
With C4U C5U A14C G68A the yeast fitness was at most 0.5.
In the case of C4U C30A A43G, the yeast fitness is reported as 0.728.
For C4U C34U A43C A69U, the yeast fitness was 0.557.
Variant C4U C27A C31U C60G has a yeast fitness of at most 0.5.
For C4U C30U U54A, the yeast fitness was at most 0.5.
Variant C4U G6A A15U A20C G25C U35A has a yeast fitness of at most 0.5.
C4U C11G C29U C62U G67C showed a yeast fitness of at most 0.5.
Work on C4U C55A A65U yielded a yeast fitness of at most 0.5.
C4U C27U U64C gave a yeast fitness of 0.757.
Variant C4U C5G U7G C33A A70U has a yeast fitness of at most 0.5.
C4U C24G C49U C60U C61A gave a yeast fitness of 0.58.
C4U C22U gave a yeast fitness of 0.76.
C4U C27G C31G showed a yeast fitness of at most 0.5.
For C4U C29A G52C C55G U59G, the yeast fitness was 0.656.
With C4U C46G C61G A65C the yeast fitness was 0.588.
C4U C11A G12A G48A A57C showed a yeast fitness of at most 0.5.
Work on C4U C46U C49G U59C yielded a yeast fitness of at most 0.5.
With C4U C24G U26A U28G G68C the yeast fitness was at most 0.5.
C4U C66A G68C showed a yeast fitness of 0.546.
With C4U C27U C29G A42C C55G the yeast fitness was at most 0.5.
With C4U C29A G52C C55A U59G the yeast fitness was 0.554.
For C4U C5G U28C A70C, the yeast fitness was 0.637.
Variant C4U C11U U13C C33G A40C has a yeast fitness of at most 0.5.
C4U C27U U35C C61G showed a yeast fitness of at most 0.5.
In the case of C4U C22G U28A A36U A65U, the yeast fitness is reported as at most 0.5.
Variant C4U C22G U28A A36U G51A has a yeast fitness of at most 0.5.
Work on C4U C11U C30G yielded a yeast fitness of at most 0.5.
In the case of C4U C30A A37U G44C U53A, the yeast fitness is reported as at most 0.5.
In the case of C4U C11G C34U G56A, the yeast fitness is reported as at most 0.5.
With C4U C34U A40C G41A C62U A65U the yeast fitness was at most 0.5.
Work on C4U C11U C34G A40C G51C yielded a yeast fitness of 0.534.
Work on C4U C33A U54C yielded a yeast fitness of at most 0.5.
With C4U C11G C24A A36U A43C the yeast fitness was 0.55.
With C4U C31G U47C G48C the yeast fitness was at most 0.5.
Variant C4U C33A A40U has a yeast fitness of 0.564.
C4U C31G A40G A45C U53A A70U showed a yeast fitness of at most 0.5.
C4U C33U gave a yeast fitness of 0.789.
With C4U C33G the yeast fitness was 0.722.
In the case of C4U C27G A65U, the yeast fitness is reported as at most 0.5.
For C4U C24G C30G C31U U35A A36U G44A G63C, the yeast fitness was 0.654.
C4U C31U C60A showed a yeast fitness of at most 0.5.
In the case of C4U C22G A42G, the yeast fitness is reported as 0.695.
Variant C4U C5U has a yeast fitness of 1.01.
With C4U C11G C34U the yeast fitness was 0.551.
With C4U C22G U28A A36U C55G C62U the yeast fitness was at most 0.5.
For C4U C22G U28C U59C, the yeast fitness was at most 0.5.
For C4U C22U C27U G58C, the yeast fitness was at most 0.5.
Variant C4U C30A G50C G56A C62U G67U has a yeast fitness of at most 0.5.
With C4U C11G G18A U26C G52C the yeast fitness was at most 0.5.
Variant C4U C31G C34U A43U has a yeast fitness of 0.786.
With C4U C34A G44C the yeast fitness was 0.636.
In the case of C4U C11A A14C U28A C31U A37U G39A A42G, the yeast fitness is reported as 0.645.
In the case of C4U C27U C31G C55U, the yeast fitness is reported as at most 0.5.
Variant C4U C11A G12A A42U C49U G51A has a yeast fitness of at most 0.5.
For C4U C46U A69C, the yeast fitness was 0.817.
Variant C4U C46U A69U has a yeast fitness of 1.16.
In the case of C4U C33A A42G, the yeast fitness is reported as at most 0.5.
Variant C4U C24G U26A U28G C66A has a yeast fitness of at most 0.5.
Variant C4U G6A A15U A20C G25C U35A A45U has a yeast fitness of at most 0.5.
C4U C11A A42G G48C A65U showed a yeast fitness of 0.555.
Variant C4U C33A A40U G68A has a yeast fitness of at most 0.5.
Work on C4U C33U G44A yielded a yeast fitness of at most 0.5.
Work on C4U C11U C31G C46A G63C A65U yielded a yeast fitness of at most 0.5.
With C4U C30U C31G the yeast fitness was 0.583.
Work on C4U C34G A69G yielded a yeast fitness of at most 0.5.
In the case of C4U C22G C29G C31A A69C, the yeast fitness is reported as at most 0.5.
Variant C4U C60U C62A has a yeast fitness of at most 0.5.
In the case of C4U C27A A43U G51C, the yeast fitness is reported as at most 0.5.
Variant C4U C11G C29U U59G has a yeast fitness of at most 0.5.
Variant C4U C33G A70G has a yeast fitness of at most 0.5.
With C4U C55U A65G the yeast fitness was 0.554.
In the case of C4U C24G A37G, the yeast fitness is reported as 0.567.
C4U C11U U35A gave a yeast fitness of 0.523.
In the case of C4U C27U A57C C61U, the yeast fitness is reported as at most 0.5.
Variant C4U C5G C60A has a yeast fitness of at most 0.5.
Work on C4U C5G U28C C61A yielded a yeast fitness of at most 0.5.
In the case of C4U C11A C22U A42U, the yeast fitness is reported as 0.577.
Variant C4U C27U G39C G52A G56A has a yeast fitness of 0.614.
For C4U C24A A43G G63C, the yeast fitness was at most 0.5.
C4U C24A U47G U59C gave a yeast fitness of at most 0.5.
C4U C11U G44C C49U A70U showed a yeast fitness of at most 0.5.
C4U C11A A37C gave a yeast fitness of 0.569.
With C4U C27G C33U A57G the yeast fitness was at most 0.5.
C4U C11G G18C U47A G63A showed a yeast fitness of at most 0.5.
With C4U C22U G23A the yeast fitness was at most 0.5.
With C4U C11G G56C the yeast fitness was at most 0.5.
C4U C24U A36C gave a yeast fitness of at most 0.5.
In the case of C4U C24G A36C A70C, the yeast fitness is reported as at most 0.5.
C4U C5G C34U U54A showed a yeast fitness of at most 0.5.
Variant C4U C29A C31G A42C A45U A69U has a yeast fitness of at most 0.5.
With C4U C27U the yeast fitness was 1.02.
In the case of C4U C27A, the yeast fitness is reported as 0.737.
With C4U C27G the yeast fitness was 0.656.
C4U C11A U28A C31U G51C G56A showed a yeast fitness of at most 0.5.
With C4U C27U A45C G48A G56C the yeast fitness was 0.612.
Variant C4U C29A A36C A40U G51A G68C has a yeast fitness of at most 0.5.
For C4U C24U C27G, the yeast fitness was at most 0.5.
Work on C4U C22G C33A A36C A43G C55G yielded a yeast fitness of 0.742.
With C4U C11U G44C the yeast fitness was 0.702.
C4U C22G U28A A36U C66U gave a yeast fitness of at most 0.5.
C4U C55U gave a yeast fitness of 0.694.
For C4U C11A A65C, the yeast fitness was 0.538.
Variant C4U C34A A43U U47C C62G C66A has a yeast fitness of at most 0.5.
With C4U C46A G67C the yeast fitness was at most 0.5.
Work on C4U G6A A36C yielded a yeast fitness of at most 0.5.
Variant C4U C5G G18C C34U A69C has a yeast fitness of at most 0.5.
Work on C4U C31U C61G yielded a yeast fitness of 0.58.
Work on C4U C60G G63C yielded a yeast fitness of at most 0.5.
Variant C4U C5G G9A G51C has a yeast fitness of at most 0.5.
With C4U C22U C33U A42C A57G the yeast fitness was at most 0.5.
C4U C29G C30U gave a yeast fitness of at most 0.5.
Work on C4U C5G G41A A70G yielded a yeast fitness of at most 0.5.
Variant C4U C24A has a yeast fitness of 0.574.
In the case of C4U C49A C66U, the yeast fitness is reported as 0.612.
For C4U C34G G52U, the yeast fitness was 0.62.
In the case of C4U C24A C30G A65U C66A, the yeast fitness is reported as at most 0.5.
With C4U C11U A43U C55G the yeast fitness was at most 0.5.
Variant C4U C11U A45U A57U has a yeast fitness of 0.655.
For C4U C31U A37U G67A G68A, the yeast fitness was at most 0.5.
In the case of C4U C22U A45G C66G, the yeast fitness is reported as at most 0.5.
C4U C11U C33U gave a yeast fitness of 0.575.
C4U C31U C55G U59A showed a yeast fitness of 0.546.
Variant C4U C11G C34U C55U has a yeast fitness of at most 0.5.
In the case of C4U C24A A57U C60A G68C, the yeast fitness is reported as at most 0.5.
With C4U C49A A57C A69U the yeast fitness was at most 0.5.
C4U C29U C31U showed a yeast fitness of 0.538.
For C4U C30A, the yeast fitness was 0.917.
In the case of C4U C24A G44C G50C U54G C61G, the yeast fitness is reported as at most 0.5.
In the case of C4U C34G U35A A42U C60U, the yeast fitness is reported as at most 0.5.
For C4U C24U A43G C60U C61G, the yeast fitness was at most 0.5.
C4U C31U A40U A69U gave a yeast fitness of 0.625.
C4U C5G G12A A14U U54A A57U gave a yeast fitness of at most 0.5.
Variant C4U C22G C27U G50A G63A has a yeast fitness of at most 0.5.
C4U C5G G41A showed a yeast fitness of 0.505.
C4U C30A C66U gave a yeast fitness of 0.82.
Variant C4U C22G U59C has a yeast fitness of 0.712.
C4U C11A C46U U59C gave a yeast fitness of at most 0.5.
C4U C27G A45C showed a yeast fitness of 0.564.
Work on C4U C61U yielded a yeast fitness of 0.977.
Work on C4U C66U yielded a yeast fitness of 0.978.
C4U C29A G52C U54C C55A U59G gave a yeast fitness of at most 0.5.
Variant C4U C55U C66A has a yeast fitness of at most 0.5.
With C4U C11U C22G the yeast fitness was 0.629.
For C4U C27G A65U A70G, the yeast fitness was at most 0.5.
For C4U C11U G25C G41A, the yeast fitness was 0.706.
For C4U G6A A14C A65U, the yeast fitness was at most 0.5.
With C4U C11A G67U the yeast fitness was at most 0.5.
C4U C30A U59C A69C gave a yeast fitness of 0.568.
Work on C4U C30U A57G G68A yielded a yeast fitness of 0.525.
C4U C24U C30A showed a yeast fitness of 0.597.
With C4U C24G U26A U28G the yeast fitness was 0.539.
Variant C4U C24G C61U has a yeast fitness of 0.555.
For C4U C11U G25C, the yeast fitness was 0.747.
With C4U C24U C55U the yeast fitness was at most 0.5.
C4U C30A A45G C55G A65G gave a yeast fitness of 0.636.
With C4U C11A A37C A65C the yeast fitness was at most 0.5.
